{"data": "Experimental data pooled from the literature", "target": "Serine/threonine-protein kinase Sgk3 (SGK3, Homo sapiens, UniProt Q96BR1)", "Sequence (Q96BR1 1-496, as in one of the studies)": "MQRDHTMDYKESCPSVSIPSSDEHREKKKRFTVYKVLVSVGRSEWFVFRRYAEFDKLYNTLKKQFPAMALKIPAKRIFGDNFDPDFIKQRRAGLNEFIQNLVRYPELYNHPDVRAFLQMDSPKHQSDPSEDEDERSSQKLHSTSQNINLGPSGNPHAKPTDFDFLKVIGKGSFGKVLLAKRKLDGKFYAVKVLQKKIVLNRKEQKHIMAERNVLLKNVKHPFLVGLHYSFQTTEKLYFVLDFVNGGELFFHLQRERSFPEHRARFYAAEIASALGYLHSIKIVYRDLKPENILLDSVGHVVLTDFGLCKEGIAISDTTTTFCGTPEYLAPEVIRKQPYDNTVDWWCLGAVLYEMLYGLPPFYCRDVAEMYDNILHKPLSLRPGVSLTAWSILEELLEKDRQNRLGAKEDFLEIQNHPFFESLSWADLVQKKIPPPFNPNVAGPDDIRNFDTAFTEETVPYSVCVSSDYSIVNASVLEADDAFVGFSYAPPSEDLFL", "note": "Each line is one published result; the experiments were not run side by side."}
{"Structure (SMILES)": "O=C(c1ccc(Nc2ncc(Cl)c(-c3cc4ccccc4s3)n2)cc1)N1CCC(N2CCCC2)CC1", "effect on": "binding", "method": "competition with immobilised ligand", "concentration": "1 µM", "remaining binding": "5.6%"}
{"Structure (SMILES)": "COc1ccnn2ncc(-c3ccnc(N(C)C)n3)c12", "effect on": "binding", "concentration": "1 µM", "remaining binding": "95%"}
{"Structure (SMILES)": "C[C@H](c1cccc(C#N)c1)n1cc(Cl)cc(C(N)=O)c1=N", "effect on": "cell-free assay", "method": "competition with immobilised ligand", "concentration": "1 µM", "remaining binding": "80%"}
{"Structure (SMILES)": "Nc1ncc2c(n1)-c1c([nH]c3ccc(C#CC4CC4)cc13)CCCC2", "effect on": "binding", "method": "competition with immobilised ligand", "concentration": "1 µM", "remaining binding": "100%"}
{"Structure (SMILES)": "O=C(Nc1cnc(Oc2ccc(F)cc2)nc1)N1CCc2ncccc2[C@@H]1c1ccc(F)cc1", "effect on": "cell-free assay", "method": "competition with immobilised ligand", "concentration": "1 µM", "remaining binding": "100%"}
{"Structure (SMILES)": "FC(F)(F)Oc1cccc(-c2cnc3ccc(-c4ccncc4)nn23)c1", "effect on": "binding", "method": "competition with immobilised ligand", "concentration": "5 µM", "remaining binding": "70%"}
{"Structure (SMILES)": "CS(=O)(=O)c1cc(C2(NC(=O)c3cncc4c3cnn4-c3ccc(F)cc3)CC2)ccn1", "effect on": "cell-free assay", "method": "competition with immobilised ligand", "concentration": "1 µM", "remaining binding": "100%"}
{"Structure (SMILES)": "c1cnn2ncc(-c3ccnc(N4CCC45COC5)n3)c2c1", "effect on": "binding", "concentration": "1 µM", "remaining binding": "71%"}
{"Structure (SMILES)": "O=C(c1ccc(Nc2ncc(Cl)c(-c3ccc(Cl)s3)n2)cc1)N1CCC(N2CCCC2)CC1", "effect on": "binding", "method": "competition with immobilised ligand", "concentration": "1 µM", "remaining binding": "4.7%"}
{"Structure (SMILES)": "Cc1cnn2ncc(-c3ccnc(N(C)C)n3)c2c1", "effect on": "binding", "concentration": "1 µM", "remaining binding": "100%"}
{"Structure (SMILES)": "CCC(=N\\O)/C(C)=C/c1ccc(F)cc1", "effect on": "cell-free assay", "method": "competition with immobilised ligand", "concentration": "1 µM", "remaining binding": "81%"}
{"Structure (SMILES)": "CNC(=O)[C@@H]1CC[C@@H](n2c(-c3ccc4cnccc4c3)nc3ccc(C(=O)NCc4cccc(C(N)=O)c4)cc32)C1", "effect on": "binding", "method": "competition with immobilised ligand", "concentration": "1 µM", "remaining binding": "82%"}
{"Structure (SMILES)": "C[C@@H]1CCN(c2nccc(-c3cnn4ncccc34)n2)C1", "effect on": "binding", "concentration": "1 µM", "remaining binding": "87%"}
{"Structure (SMILES)": "C[C@@]1(Cc2ccc(C#N)cc2)C(=O)N(c2cc(Cl)cc(Cl)c2)c2ncc(C(=O)NC3(c4nc(C5CCC5)no4)CC3)n21", "effect on": "cell-free assay", "method": "competition with immobilised ligand", "concentration": "1 µM", "remaining binding": "100%"}
{"Structure (SMILES)": "O=C(NCC1CCOCC1)c1n[nH]cc1NC(=O)c1c(F)cccc1F", "effect on": "binding", "method": "competition with immobilised ligand", "concentration": "1 µM", "remaining binding": "78%"}
{"Structure (SMILES)": "O=C(c1ccc(Nc2nccc(-c3cc4ccccc4s3)n2)cc1)N1CCC(N2CCCC2)CC1", "effect on": "binding", "method": "competition with immobilised ligand", "concentration": "1 µM", "remaining binding": "19%"}
{"Structure (SMILES)": "N[C@H]1CCN(c2nccc(-c3cnn4ncccc34)n2)C1", "effect on": "binding", "concentration": "1 µM", "remaining binding": "100%"}
{"Structure (SMILES)": "CCN1CCN(Cc2ccc(C(=O)Nc3ccc(C)c(Oc4ccc5c(c4)CC(=O)N5)c3)cc2C(F)(F)F)CC1", "effect on": "binding", "method": "competition with immobilised ligand", "concentration": "1 µM", "remaining binding": "100%"}
{"Structure (SMILES)": "COc1ncc2cc3ccccc3nc2c1C#N", "effect on": "cell-free assay", "method": "competition with immobilised ligand", "concentration": "5 µM", "remaining binding": "100%"}
{"Structure (SMILES)": "COCCOc1nc(-c2ccc(Cl)nc2)nc2c1CN(C(=O)c1ncn3ccccc13)CC2", "effect on": "cell-free assay", "method": "competition with immobilised ligand", "concentration": "0.1 µM", "remaining binding": "100%"}
{"Structure (SMILES)": "F[C@@H]1CCN(c2nccc(-c3cnn4ncccc34)n2)C1", "effect on": "binding", "concentration": "1 µM", "remaining binding": "89%"}
